Reference: ChEMBL document CHEMBL1123352, “Anticonvulsant activity of 2- and 3-aminobenzanilides” (J Med Chem, 1986)
“And” between values parts separate entries of the source, which are not always exact repeats. Equal values may be shown once. The source made the active and inactive calls. The calls are words filed in the database; no cut-off is given here.

Columns and labels:
Mus musculus [1] = assay: Anticonvulsant activity against maximal electroshock (MES) induced seizures in mice 4 hours after ip administration of 600 mg/kg.; format: functional, organism-based; set-up: dose 600 mg/kg
Summary of the method: (§1)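 Male Carworth Farms No. 1 mice were dosed ip with compound in 30% polyethylene glycol 400, at 30, 100 and 300 mg/kg and sometimes 600 mg/kg, and tested 30 min and 4 h later. A drop of 0.9% saline went in the eye, then 60-cycle AC at 50 mA was given for 0.2 s via corneal electrodes. Protection meant abolition of hind limb tonic extension.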

Mus musculus [2] = assay: Anticonvulsant activity against subcutaneous pentylenetetrazole induced convulsions in mice 30 min after ip administration of 600 mg/kg.; format: functional, organism-based; set-up: dose 600 mg/kg
Summary of the method: (§2)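 Male Carworth Farms No. 1 mice were dosed ip with compound in 30% PEG 400, at 30–600 mg/kg, and read at 30 min and 4 h. Pentylenetetrazole was given at 85 mg/kg as a 0.5% solution sc in the posterior midline. Protection meant no single episode of clonic spasms lasting at least 5 s over a 30-min observation.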

Mus musculus [3] = assay: Compound was tested for toxicity by rotarod assay method in mice 30 min after ip administration of 600 mg/kg; no activity; format: organism-based; set-up: dose 600 mg/kg, route intraperitoneal; details: in vivo, 0.5 h
Mus musculus [4] = assay: Anticonvulsant activity against subcutaneous pentylenetetrazole induced convulsions in mice 4 hr after ip administration of 600 mg/kg.; format: functional, organism-based; set-up: dose 600 mg/kg; summary of the method: as §2
Mus musculus [5] = assay: Compound was tested for toxicity by rotarod assay method in mice 4 hours after ip administration of 600 mg/kg; NA=No activity; format: organism-based; set-up: dose 600 mg/kg, route intraperitoneal; details: in vivo
Mus musculus [6] = assay: Anticonvulsant activity against maximal electroshock (MES) induced seizures in mice 30 minutes after ip administration of 600 mg/kg; A=Active; format: functional, organism-based; set-up: dose 600 mg/kg; summary of the method: as §1
Mus musculus [7] = assay: Anticonvulsant activity against subcutaneous pentylenetetrazole induced convulsions in mice 4 hours after ip administration of 600 mg/kg; NA=No activity; format: functional, organism-based; set-up: dose 600 mg/kg; summary of the method: as §2
Mus musculus [8] = assay: Compound was tested for toxicity by rotarod assay method in mice 30 min after ip administration of 600 mg/kg; A=Active; format: organism-based; set-up: dose 600 mg/kg, route intraperitoneal; details: in vivo, 0.5 h
Mus musculus [9] = assay: Anticonvulsant activity against maximal electroshock (MES) induced seizures in mice 30 minutes after ip administration of 300 mg/kg; A=Active; format: functional, organism-based; set-up: dose 300 mg/kg; summary of the method: as §1
Mus musculus [10] = assay: Anticonvulsant activity against maximal electroshock (MES) induced seizures in mice 4 hours after ip administration of 600 mg/kg; A=Active; format: functional, organism-based; set-up: dose 600 mg/kg; summary of the method: as §1
Mus musculus [11] = assay: Anticonvulsant activity against sc pentylenetetrazole induced convulsions in mice 30 minutes after ip administration of 600 mg/kg; A=Active; format: functional, organism-based; set-up: dose 600 mg/kg; summary of the method: as §2
Mus musculus [12] = assay: Anticonvulsant activity against subcutaneous pentylenetetrazole induced convulsions in mice after intraperitoneal administration after 4 hr at 600 mg/kg; NA=No activity; format: functional, organism-based; set-up: dose 600 mg/kg; summary of the method: as §2
Mus musculus [13] = assay: Compound was tested for toxicity by rotarod assay method in mice 30 min after ip administration of 300 mg/kg; Active; format: organism-based; set-up: dose 300 mg/kg, route intraperitoneal; details: in vivo, 0.5 h
Mus musculus [14] = assay: Compound was tested for toxicity by rotarod assay method in mice 4 hours after ip administration at 600 mg/kg; no activity; format: organism-based; set-up: dose 600 mg/kg, route intraperitoneal; details: in vivo
Mus musculus [15] = assay: Anticonvulsant activity against maximal electroshock (MES) induced seizures in mice 30 minutes after ip administration of 600 mg/kg; NA=No activity; format: functional, organism-based; set-up: dose 600 mg/kg; summary of the method: as §1
Mus musculus [16] = assay: Anticonvulsant activity against subcutaneous pentylenetetrazole induced convulsions in mice 4 hours after ip administration of 600 mg/kg; No=No activity; format: functional, organism-based; set-up: dose 600 mg/kg; summary of the method: as §2
Mus musculus [17] = assay: Compound was tested for toxicity by rotarod assay method in mice 30 min after ip administration at 600 mg/kg; no activity; format: organism-based; set-up: dose 600 mg/kg, route intraperitoneal; details: in vivo, 0.5 h
Mus musculus [18] = assay: Compound was tested for toxicity by rotarod assay method in mice after intraperitoneal administration after 30 minutes; format: functional, organism-based
Summary of the method: (§3)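 Neurologic deficit was tested in male Carworth Farms No. 1 mice 30 min and 4 h after ip dosing in 30% PEG 400, at 30–600 mg/kg. Each mouse was placed on a 1-in.-diameter knurled plastic rod turning at 6 rpm. Toxicity meant failing to stay on the rod for 1 min.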

Mus musculus [19] = assay: Compound was tested for toxicity by rotarod assay method in mice after intraperitoneal administration after 4 hours; format: functional, organism-based; summary of the method: as §3
Mus musculus [20] = assay: Anticonvulsant activity against sc pentylenetetrazole-induced convulsions in mice 30 minutes after ip administration of 300 mg/kg; A=Active; format: functional, organism-based; set-up: dose 300 mg/kg; summary of the method: as §2
Mus musculus [21] = assay: Compound was tested for toxicity by rotarod assay method in mice 4 hours after ip administration of 600 mg/kg; A=Active; format: organism-based; set-up: dose 600 mg/kg, route intraperitoneal; details: in vivo
Mus musculus [22] = assay: Compound was tested for toxicity by rotarod assay method in mice 30 min after ip administration of 300 mg/kg; A=Active; format: organism-based; set-up: dose 300 mg/kg, route intraperitoneal; details: in vivo, 0.5 h
Mus musculus [23] = assay: Anticonvulsant activity against sc pentylenetetrazole-induced convulsions in mice 4 hr after ip administration of 600 mg/kg; A=Active; format: functional, organism-based; set-up: dose 600 mg/kg; summary of the method: as §2
Mus musculus [24] = assay: Anticonvulsant activity against maximal electroshock (MES) induced seizures in mice 30 minutes after ip administration of 100 mg/kg; A=Active; format: functional, organism-based; set-up: dose 100 mg/kg; summary of the method: as §1
[25] = Protective index measured as the ratio between TD50 and ED50; format: ADME
Mus musculus [26] = assay: Compound for toxicity by rotarod assay method in mice after administration; format: organism-based; details: in vivo; summary of the method: as §3
Mus musculus [27] = assay: Compound for anticonvulsant activity against maximal electroshock (MES)-induced seizures in mice after administration; format: functional; summary of the method: as §1
Mus musculus [28] = assay: Anticonvulsant activity against maximal electroshock (MES) induced seizures in mice […] after ip administration of 600 mg/kg; NA=No activity; format: functional, organism-based; set-up: dose 600 mg/kg; summary of the method: as §1
Mus musculus [29] = assay: Anticonvulsant activity against maximal electroshock (MES) induced seizures in mice 4 hours after ip administration of 300 mg/kg; A=Active; format: functional, organism-based; set-up: dose 300 mg/kg; summary of the method: as §1

## Cc1cccc(C(C)C)c1NC(=O)c1ccccc1N
Mus musculus [1]
  Anticonvulsant activity: inactive
Mus musculus [2]
  Anticonvulsant activity: inactive
Mus musculus [3]
  Toxicity: Not Active
Mus musculus [4]
  Anticonvulsant activity: inactive
Mus musculus [5]
  Toxicity: Not Active
Mus musculus [6]
  Anticonvulsant activity: Active

## Nc1ccccc1C(=O)Nc1ccccc1
Mus musculus [1]
  Anticonvulsant activity: inactive
Mus musculus [2]
  Anticonvulsant activity: inactive
Mus musculus [7]
  Anticonvulsant activity: inactive
Mus musculus [8]
  Toxicity: Active
Mus musculus [5]
  Toxicity: Not Active
Mus musculus [9]
  Anticonvulsant activity: Active

## Cc1ccccc1NC(=O)c1ccccc1N
Mus musculus [10]
  Anticonvulsant activity: Active
Mus musculus [11]
  Anticonvulsant activity: Active
Mus musculus [12]
  Anticonvulsant activity: inactive
Mus musculus [5]
  Toxicity: Not Active
Mus musculus [9]
  Anticonvulsant activity: Active
Mus musculus [13]
  Toxicity: Active

## Cc1ccc(C)c(NC(=O)c2cccc(N)c2)c1
Mus musculus [14]
  Toxicity: Not Active
Mus musculus [1]
  Anticonvulsant activity: inactive
Mus musculus [2]
  Anticonvulsant activity: inactive
Mus musculus [15]
  Anticonvulsant activity: inactive
Mus musculus [16]
  Anticonvulsant activity: inactive
Mus musculus [17]
  Toxicity: Not Active

## Cc1cccc(NC(=O)c2cccc(N)c2)c1C
Mus musculus [1]
  Anticonvulsant activity: inactive
Mus musculus [2]
  Anticonvulsant activity: inactive
Mus musculus [18]
  Toxicity: inactive
Mus musculus [19]
  Toxicity: inactive
Mus musculus [4]
  Anticonvulsant activity: inactive
Mus musculus [6]
  Anticonvulsant activity: Active

## Cc1cccc(NC(=O)c2cccc(N)c2)c1
Mus musculus [10]
  Anticonvulsant activity: Active
Mus musculus [20]
  Anticonvulsant activity: Active
Mus musculus [21]
  Toxicity: Active
Mus musculus [22]
  Toxicity: Active
Mus musculus [23]
  Anticonvulsant activity: Active
Mus musculus [24]
  Anticonvulsant activity: Active

## Cc1ccc(NC(=O)c2ccccc2N)cc1C
Mus musculus [14]
  Toxicity: Not Active
Mus musculus [1]
  Anticonvulsant activity: inactive
Mus musculus [2]
  Anticonvulsant activity: inactive
Mus musculus [15]
  Anticonvulsant activity: inactive
Mus musculus [16]
  Anticonvulsant activity: inactive
Mus musculus [17]
  Toxicity: Not Active

## Cc1ccc(NC(=O)c2ccccc2N)c(C)c1
Mus musculus [10]
  Anticonvulsant activity: Active
Mus musculus [11]
  Anticonvulsant activity: Active
Mus musculus [4]
  Anticonvulsant activity: inactive
Mus musculus [8]
  Toxicity: Active
Mus musculus [5]
  Toxicity: Not Active
Mus musculus [6]
  Anticonvulsant activity: Active

## Cc1cc(C)cc(NC(=O)c2ccccc2N)c1
Mus musculus [14]
  Toxicity: Not Active
Mus musculus [1]
  Anticonvulsant activity: inactive
Mus musculus [2]
  Anticonvulsant activity: inactive
Mus musculus [15]
  Anticonvulsant activity: inactive
Mus musculus [16]
  Anticonvulsant activity: inactive
Mus musculus [17]
  Toxicity: Not Active

## CC(NC(=O)c1ccc(N)cc1)c1ccccc1 (stereo not drawn)
[25]
  PI: 9.5 and 4.1
Mus musculus [26]
  TD50: 170.78 mg/kg

## Cc1cccc(C)c1NC(=O)c1ccc(N)cc1 [AMELTOLIDE]
Mus musculus [27]
  ED50: 2.6 mg/kg

## Cc1cccc(NC(=O)c2ccccc2N)c1C
Mus musculus [1]
  Anticonvulsant activity: inactive
Mus musculus [11]
  Anticonvulsant activity: Active
Mus musculus [4]
  Anticonvulsant activity: inactive
Mus musculus [8]
  Toxicity: Active
Mus musculus [5]
  Toxicity: Not Active
Mus musculus [28]
  Anticonvulsant activity: inactive

## Cc1cc(C)cc(NC(=O)c2cccc(N)c2)c1
Mus musculus [29]
  Anticonvulsant activity: Active
Mus musculus [20]
  Anticonvulsant activity: Active
Mus musculus [4]
  Anticonvulsant activity: inactive
Mus musculus [8]
  Toxicity: Active
Mus musculus [9]
  Anticonvulsant activity: Active
